The text below walks through data of ChEMBL document CHEMBL1159062, “Towards the synthesis of bisubstrate inhibitors of protein farnesyltransferase: Synthesis and biological evaluation of new farnesylpyrophosphate analogues” (Bioorg Med Chem, 2010).

Calls of active or inactive are those of the source. No cut-off for these calls is given here. Bounds are passed on as bounds.

Test [1] has as its target T1, Protein farnesyltransferase (Homo sapiens, UniProt P49354+P49356). Kind of test: Inhibition of human recombinant FTase by fluorescent-based assay. The format is protein-complex assay.
Test [2] is described as follows: Inhibition of yeast recombinant FTase by fluorescent-based assay. More on the design: species or system Saccharomyces cerevisiae.
Test [3] concerns Plasmodium falciparum. Kind of test: Antiplasmodial activity against Plasmodium falciparum FcB1/Columbia assessed as [3H]hypoxanthine incorporation after 24 hrs by liquid scintillation spectrophotometer. The format is functional, organism-based. Put shortly:
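FcB1/Colombia (chloroquine-resistant) grown on human erythrocytes in RPMI 1640 + 8% heat-inactivated human serum, 37 °C, 3% CO2/6% O2/91% N2. Twofold serial dilutions from 10 mM DMSO stocks; asynchronous cultures at 1% parasitemia, 1% final hematocrit, 24 h, then 0.5 µCi [3H]-hypoxanthine for 24 h more. Freeze-thaw, filter harvest, scintillation counting versus same-plate control. IC50 from concentration–response curve; mean ± SD of several independent experiments.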

Test [4] concerns Trypanosoma brucei brucei. Briefly: Antitrypanosomal activity against Trypanosoma brucei brucei 93 blood stream form at 10 uM after 72 hrs by alamar blue assay. The format is functional. Particulars: for inhibition at 10 µM: Trypanosoma brucei, 93, 72 h. Put shortly: (§1)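 Strain 93 bloodstream forms cultured in HMI9 + 10% FCS, 37 °C, 5% CO2. Log-phase cells harvested at 3000g and seeded at 3 × 10^4 cells/mL. Inhibitors 0–100 µM, final DMSO 1%, 72 h. AlamarBlue (resazurin) added, read 4 h later at ex 530/em 590 nm. Inhibition relative to drug-free cells; triplicates, experiment repeated twice.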
On the technique in general: The colour change of resazurin is a common sign of viable cells or microbes.

The subject of test [5] is Trypanosoma brucei brucei. Kind of test: Antitrypanosomal activity against Trypanosoma brucei brucei 93 blood stream form at 1 uM after 72 hrs by alamar blue assay. The format is functional. A digest of the protocol: as §1
Test [6] has as its system KB. Briefly: Cytotoxicity against human KB cells at 10 uM after 72 hrs by MTS assay. The format is functional. Put shortly:
(§2)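 KB cells seeded at 2000/well and exposed 72 h to compound in medium with 1% final DMSO; docetaxel as positive control. Viability by MTS, OD 490 nm. Cytotoxicity index = OD treated/OD control × 100, from triplicates across three experiments.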
Background: Formazan colour is commonly taken as a measure of viable cells.

The subject of test [7] is Trypanosoma brucei brucei. Kind of test: Antitrypanosomal activity against Trypanosoma brucei brucei WT2913 procyclic form at 10 uM after 72 hrs by alamar blue assay. The format is functional. To be noted: for inhibition at 10 µM: WT2913, 72 h. Put shortly:
(§3)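 Strain WT 2913 procyclic forms kept in semi-defined medium 79 + 10% heat-inactivated FCS at 27 °C. Log-phase cells spun at 3000g and seeded at 1 × 10^6 cells/mL. Exposed 72 h to 0–100 µM inhibitor in 1% final DMSO. Resazurin (AlamarBlue) fluorescence read after a further 4 h, ex 530/em 590 nm. Growth inhibition versus untreated; triplicates, done twice.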

The subject of test [8] is KB. Kind of test: Cytotoxicity against human KB cells at 1 uM after 72 hrs by MTS assay. Type of test: functional, cell-based. A digest of the protocol:
as §2

The subject of test [9] is Trypanosoma brucei brucei. Briefly: Antitrypanosomal activity against Trypanosoma brucei brucei WT2913 procyclic form at 1 uM after 72 hrs by alamar blue assay. Type of test: functional, organism-based. A digest of the protocol: as §3
The target in test [10] is T1, Protein farnesyltransferase. Kind of test: Binding affinity to Dns-GCVLS peptide site of human recombinant FTase by competitive Michaelis-Menten analysis. The format is protein-complex assay. A digest of the protocol: (§4)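 Partially purified recombinant human FTase, fluorescent farnesylation of dansyl-GCVLS. Buffer: 5.8 mM DTT, 6 mM MgCl2, 12 µM ZnCl2, 0.18% octyl-glucopyranoside, 53 mM Tris/HCl pH 7.5. Kinetics: FPP varied with Dns-GCVLS fixed at 2.5 µM, or peptide varied with FPP fixed at 10 µM.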

Test [11] has the same target. Kind of test: Binding affinity to FPP site of human recombinant FTase by competitive Michaelis-Menten analysis. The format is protein-complex assay. Put shortly:
as §4

Test [12] has the same target. Briefly: Binding affinity to CaaX site of human recombinant FTase by non-competitive Michaelis-Menten analysis for enzyme-inhibitor complex. Type of test: protein-complex assay. A digest of the protocol: as §4
Test [13] has the same target. Briefly: Binding affinity to CaaX site of human recombinant FTase by non-competitive Michaelis-Menten analysis for enzyme-substrate-inhibitor complex. Type of test: protein-complex assay. A digest of the protocol: as §4

The IC50 is the concentration that gives 50% inhibition. For `CC(C)=CCC/C(C)=C/CC/C(C)=C/C=C/C(=O)NC(C(=O)O)C(=O)O`, in [1] (read-out: IC50), the IC50 is 10 µM.
Take `CC(C)=CCC/C(C)=C/CC/C(C)=C/CCC(=O)CCCC(=O)O`: the concentration for half-maximal inhibition (IC50) in test [2] (read-out: IC50) stood at 15 µM; in test [1] (read-out: IC50) it was 60 µM.
The matching figures for `CC(C)=CCC/C(C)=C/CC/C(C)=C/CC(=O)CCCC(=O)O`: 35 µM and 60 µM.
For orientation: inhibition means the change of the read-out against control, counted positive when it falls. For the molecule `CCOC(=O)C(C/C=C(\C)CC/C=C(\C)CCC=C(C)C)(CCCc1nccn1C)C(=O)OCC`, the IC50 in test [3] was determined as 4 µM. This molecule came in with an inhibition at 10 µM in test [4] of 89%. The Activity in test [5] amounted to 24%.
Consider `CC(C)=CCC/C(C)=C/CC/C(C)=C/CCC(=O)NS(=O)(=O)c1ccccc1`, for which the IC50 in test [2] (read-out: IC50) and in [1] (read-out: IC50) was above 200 µM in each case.
For the molecule `CC(C)=CCC/C(C)=C/CC/C(C)=C/C=C(C(=O)O)C(=O)O`, in test [1], the half-maximal inhibitory concentration (IC50) entry is on record as “Not Active”.
For `CC(C)=CCC/C(C)=C/CC/C(C)=C/CCC(=O)NC(C(=O)O)C(=O)O`, the IC50 amounted to 200 µM in test [2] (read-out: IC50) and 60 µM in test [1] (read-out: IC50).
Consider `CCOC(=O)C(C/C=C(\C)CC/C=C(\C)CCC=C(C)C)(CCCc1ncc(CN[C@H](C(=O)N[C@@H](Cc2ccccc2)C(=O)N[C@@H](CCSC)C(=O)OC)C(C)C)n1C)C(=O)OCC`, for which the inhibition at 10 µM in test [6] worked out at 44%; in test [7] it was 54%. The IC50 in test [3] was 1 µM; in [1], “Not Active”. Also, the result in [8] and in [9] was inactive.
Take `CC(C)=CCC/C(C)=C/CC/C(C)=C/CCC(N)=O`: the IC50 result in [2] was “Not Active”; in test [1] (read-out: IC50), above 200 µM.
The Ki is the equilibrium dissociation constant of an inhibitor or competing ligand from its target. Turning to `CC(C)=CCC/C(C)=C/CC/C(C)=C/CC(C(=O)O)C(=O)O`, the half-inhibitory concentration (IC50) in test [2] (read-out: IC50) was found to be 4 µM; in [1] (read-out: IC50) it was 0.9 µM. Moreover, in test [10], the result was inactive. Further, the Ki in [11] was 0.26 µM.
Turning to `CSCC[C@H](NC(=O)[C@H](Cc1ccccc1)NC(=O)[C@@H](NCc1cnc(CCCC(CC(=O)O)C(=O)O)n1C)C(C)C)C(=O)O` (stereo partly specified), in test [1] (read-out: IC50), the IC50 stood at 60 µM.
In the case of `CCOC(=O)C(C/C=C/c1ncc(CN[C@H](C(=O)N[C@@H](Cc2ccccc2)C(=O)N[C@@H](CCSC)C(=O)OC)C(C)C)n1C)(C/C=C(\C)CC/C=C(\C)CCC=C(C)C)C(=O)OCC`, the inhibition at 10 µM amounted to 60% in [6], 92% in [4] and 28% in [7]. Besides, the IC50 was 1.1 µM in [3] and “Not Active” in [1]. The molecule also displayed an Activity in [5] of 64%. Besides, the outcome in test [8] and in [9] was inactive.
With `CC(C)=CCC/C(C)=C/CC/C(C)=C/CCC(=O)CCC(=O)O`, the figures for the concentration for half-maximal inhibition (IC50) in test [2] (read-out: IC50) and in test [1] (read-out: IC50) were 80 µM and above 200 µM, respectively.
The matching figures for `CC(C)=CCC/C(C)=C/CC/C(C)=C/CCC(=O)NS(=O)(=O)O`: above 200 µM and 85 µM.
For the molecule `CCOC(=O)C(C/C=C(\C)CC/C=C(\C)CCC=C(C)C)(CCCc1ncc(CN[C@H](C(=O)N[C@@H](Cc2ccccc2)C(=O)N[C@@H](CCSC)C(=O)O)C(C)C)n1C)C(=O)O` (stereo partly specified), the inhibition entry in [6], in test [4] and in test [7] was “inactive” throughout. Moreover, the IC50 in [3] came out at 31.4 µM; in [1] (read-out: IC50), 0.24 µM. Moreover, the Ki in test [12] came to 7.7 µM; in test [13], 5.6 µM; in [11], 0.23 µM.
As to `CC(C)=CCC/C(C)=C/CC/C(C)=C/C/C=C/C(=O)O`, the values for the IC50 in test [2] (read-out: IC50) and in [1] (read-out: IC50) were 40 µM and 130 µM, respectively.
In the case of `CCCCCCCCCCCCCC/C(C(=O)O)=C(\C)C(=O)O` [CHAETOMELLIC ACID A], the IC50 is 0.34 µM in [2] (read-out: IC50) and 0.175 µM in test [1] (read-out: IC50).
Turning to `CC(C)=CCC/C(C)=C/CC/C(C)=C/C(c1nccn1C)C(CC(=O)O)C(=O)O` (stereo unspecified), the IC50 in [1] (read-out: IC50) is 12 µM.
With `CC(C)=CCC/C(C)=C/CC/C(C)=C/CCCC(=O)O`, the values for the IC50 in [2] (read-out: IC50) and in test [1] (read-out: IC50) were 42 µM and 170 µM, respectively.
As to `CC(C)=CCC/C(C)=C/CC/C(C)=C/COC(=O)CC(=O)O`, the IC50 is 80 µM in test [2] (read-out: IC50) and 160 µM in test [1] (read-out: IC50).
With `CC(C)=CCC/C(C)=C/CC/C(C)=C/CCC(=O)NO`, the IC50 result in test [2] was “Not Active”.
Consider `CC(C)=CCC/C(C)=C/CC/C(C)=C/CC(CCCc1nccn1C)(C(=O)O)C(=O)O`, for which the IC50 in test [1] (read-out: IC50) turned out to be 21 µM.
For the molecule `CC(C)=CCC/C(C)=C/CC/C(C)=C/COC(C(=O)O)C(=O)O`, the values for the IC50 in test [2] (read-out: IC50) and in test [1] (read-out: IC50) were 5 µM and 0.88 µM, respectively.
Consider `CCOC(=O)C(C/C=C/c1ncc(CN[C@H](C(=O)N[C@@H](Cc2ccccc2)C(=O)N[C@@H](CCSC)C(=O)O)C(C)C)n1C)(C/C=C(\C)CC/C=C(\C)CCC=C(C)C)C(=O)O` (stereo partly specified), for which the inhibition result in test [6], in test [4] and in [7] was “inactive” in each case. In addition, the IC50 was determined as 17.2 µM in test [3] and 0.64 µM in [1] (read-out: IC50). Further, the Ki came to 17 µM in test [12], 15 µM in test [13] and 0.5 µM in test [11].
Consider `CC(C)=CCC/C(C)=C/CC/C(C)=C/COC(=O)CCC(=O)O`, for which the figures for the 50% inhibitory concentration (IC50) in [2] (read-out: IC50) and in test [1] (read-out: IC50) were 100 µM and 130 µM, respectively.
Turning to `CC(C)=CCC/C(C)=C/CC/C(C)=C/C=C/C(N)=O`, the IC50 result in test [2] and in [1] was “Not Active” each time.
